Results as given in ChEMBL document CHEMBL1122809, “Improved synthesis and antitumor activity of 2-bromo-2'-deoxyadenosine” (1984).

Experiments:
L1210 [1] = experiment: Antitumor activity expressed as life span was determined against inoculated L1210 leukemia cells (1*10e6) in mice by 11.3 mg/kg dosage of compound (qd (x 3), for days 1, 4, 7); assay type: functional, Mus musculus
Outline: (§1)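 Female mice (~18 g, housed six per cage) received L1210 cells intraperitoneally on day 0. Drug was made fresh and injected at 0.01 mL/g; the stated dose is per injection. Controls received the same volume of 0.154 M NaCl. Survival was followed, with deaths assigned to tumour by necropsy or to drug toxicity by set criteria. Life span is given as mean ± SD.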

L1210 [2] = experiment: Antitumor activity expressed percentage increase in life span was determined against inoculated L1210 leukemia cells (1*10e6) in mice by 5.6 mg/kg dosage of compound (qd (x 3), for days 1, 4, 7); assay type: functional; details: Mus musculus
Outline: (§2)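 L1210 cells were given intraperitoneally to female mice (~18 g). Freshly prepared drug was injected at 0.01 mL/g, dose per injection, and saline-injected controls were run. The end point was duration of survival. ILS was calculated as percent increase in mean life span over controls. Mice surviving 60 days or more counted as long-term survivors, scored as 60 days.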

L1210 [3] = experiment: Antitumor activity expressed percentage increase in life span was determined against inoculated L1210 leukemia cells (1*10e6) in mice by 11.3 mg/kg dosage of compound (qd (x 3), for days 1, 4, 7); assay type: functional; details: Mus musculus; outline: as §2
L1210 [4] = experiment: Antitumor activity expressed as life span was determined against inoculated L1210 leukemia cells (1*10e6) in mice by 110 mg/kg dosage of compound (qd (x 3), for days 1, 4, 7); assay type: functional, Mus musculus; outline: as §1
L1210 [5] = experiment: Antitumor activity expressed as life span was determined against inoculated L1210 leukemia cells (1*10e5) in mice by 5.6 mg/kg dosage of compound (qd (x 3), for days 1,5,9); assay type: functional, Mus musculus; outline: as §1
M5076 = experiment: Antitumor activity was evaluated by measuring mean life span in tumor (M5076) inoculated mice at 5.6 mg/kg (qd3hx8),days 1-34; assay type: functional, Mus musculus
Outline: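 Female mice of about 18 g received subcutaneous M5076 implants matching those used for serial passage. Drug was freshly prepared and injected at 0.01 mL/g every 3 h (×8) on every 3rd day from day 1 to day 34, with the dose stated per injection. Controls received 0.154 M NaCl. Groups held 18 mice (11 in one group). Mean life span was reported as mean ± SD, and tumor volume was also assessed.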

L1210 [6] = experiment: Antitumor activity expressed as life span was determined against inoculated L1210 leukemia cells (1*10e6) in mice by 140 mg/kg dosage of compound (qd (x 3), for days 1, 4, 7); assay type: functional, Mus musculus; outline: as §1
L1210 [7] = experiment: Antitumor activity expressed percentage increase in life span was determined against inoculated L1210 leukemia cells (1*10e6) in mice by 110 mg/kg dosage of compound (qd (x 3), for days 1, 4, 7); assay type: functional; details: Mus musculus; outline: as §2
L1210 [8] = experiment: Antitumor activity expressed percentage increase in life span was determined against inoculated L1210 leukemia cells (1*10e6) in mice by 30 mg/kg dosage of compound (qd (x 3), for days 1- 7); assay type: functional; details: Mus musculus; outline: as §2
B16 melanoma (mouse) = experiment: Antitumor activity was evaluated by measuring mean life span in tumor (B16 melanoma) inoculated mice at 22.5 mg/kg (qd3hx8),days 1,4,7,10,13,16
L1210 [9] = experiment: Antitumor activity expressed percentage increase in life span was determined against inoculated L1210 leukemia cells (1*10e5) in mice by 5.6 mg/kg dosage of compound (qd (x 3), for days 1, 4, 7); assay type: functional; details: Mus musculus; outline: as §2
L1210 [10] = experiment: Antitumor activity expressed percentage increase in life span was determined against inoculated L1210 leukemia cells (1*10e6) in mice by 50 mg/kg dosage of compound (qd (x 3), for days 1- 7); assay type: functional; details: Mus musculus
Outline: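 Female mice of about 18 g (BDF1, DBA/2 or C57Bl/6 stocks used) were inoculated intraperitoneally with 1 × 10^6 L1210 cells. Freshly prepared drug was given once daily from about 24 h after inoculation at 0.01 mL/g, with the dose stated per injection. Controls received 0.154 M NaCl, and groups held 6 mice. %ILS was taken from mean survival, with mice alive at 60 days or more counted as 60 days.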

L1210 [11] = experiment: Antitumor activity expressed percentage increase in life span was determined against inoculated L1210 leukemia cells (1*10e6) in mice by 110 mg/kg dosage of compound (qd (x 3), for days 1-7); assay type: functional; details: Mus musculus; outline: as §2
L1210 [12] = experiment: Antitumor activity expressed percentage increase in life span was determined against inoculated L1210 leukemia cells (1*10e6) in mice by 45 mg/kg dosage of compound (qd (x 3), for days 1, 4, 7); assay type: functional; details: Mus musculus; outline: as §2
L1210 [13] = experiment: Antitumor activity expressed as life span was determined against inoculated L1210 leukemia cells (1*10e5) in mice by 11.3 mg/kg dosage of compound (qd (x 3), for days 1, 4, 7,10,13,16); assay type: functional, Mus musculus; outline: as §1
L1210 [14] = experiment: Antitumor activity expressed percentage increase in life span was determined against inoculated L1210 leukemia cells (1*10e6) in mice by 5.6 mg/kg dosage of compound (qd (x 3), for days 1, 4, 7,10,13,16); assay type: functional; details: Mus musculus

Nc1nc(Br)nc2c1ncn2[C@H]1C[C@H](O)[C@@H](CO)O1 gave a Life span (L1210 [1]) of 12.92 days, an ILS at 5.6 mg/kg (L1210 [2]) of 75% and an ILS at 11.3 mg/kg (L1210 [3]) of 104%. It also gave a Life span (L1210 [4]) of 8.17 days, a Life span (L1210 [5]) of 12.36 days and a Life span (M5076) of 34.44 days. It also gave a Life span (L1210 [6]) of 8 days, an ILS at 110 mg/kg (L1210 [7]) of 29% and an ILS at 30 mg/kg (L1210 [8]) of 21%. The Life span (B16 melanoma (mouse)) was 19.22 days, the ILS at 5.6 mg/kg (L1210 [9]) was 60% and the ILS at 50 mg/kg (L1210 [10]) was 42%. For the same compound, the ILS at 110 mg/kg (L1210 [11]) was 0%, the ILS at 45 mg/kg (L1210 [12]) was 113% and the Life span (L1210 [13]) was 18.67 days. For the same compound, the ILS at 5.6 mg/kg (L1210 [14]) was 48%.
